Bioassay records from PubChem BioAssay.
A selection: hits, their analogues and other compounds. The true share with any hit is near 1.3%.
aDG glyco act = alpha-DG glycosylation activation | activation, % at 10 µM | 0.22% of 360,000 active | Pro5-aDG cells, alpha-DG glycosylation AlphaScreen (IIH6); 0% Pro5, 100% B10-LARGE cell signal | AID 624168;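 active = activation of at least 8% versus controls, or a plate z-score of at least 8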;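 note: Pro5 are CHO cells carrying HIG-tagged alpha-DG that lacks glycosylation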
TPT1 inhibitor = blocks Candida albicans tRNA 2'-phosphotransferase; recombinant caTPT1, FP RNA substrate dephosphorylation; inhibition, % at 5 µM; 0.81% of 300,000 active; AID 1962;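 active = inhibition above the mean of all tested compounds plus 3 SD, set per screening campaign, cut at about 24% in these data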;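 note: plate controls were DMSO alone for no effect and ferristatin control at 100 nM for full effect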
CSN inh = blocks human CSN-mediated cullin deneddylation; Q92905; inhibition, % at 12.5 µM; 0.38% of 360,000 active; Purified CSN, SCF-Nedd8-OG deneddylation, fluorescence polarization;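 active = pattern-corrected inhibition above about 35%, with an unprinted fluorescence ratio check between 0.5 and 1.5, limit read from the data, passing the limit was not always enough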;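 note: 0% = enzyme with substrate and 100% = substrate without enzyme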
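Test system: Human Csn5 produced in HEK293T cells | Compound: 12.5 µM single point | Times: 90 min, room temperature | Signal: Fluorescence polarization readout | Read-out basis: % inhibition of substrate cleavage by Csn5 | Controls: no-enzyme wells high, enzyme-with-substrate wells low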
XiGFP reactiv = reactivates the inactive X chromosome in mouse fibroblasts | XiGFP mouse fibroblasts, % GFP-positive cells imaging, 3 d; cells co-treated with 5-aza-dC sensitizer; scaled so ellipticine positive control = 100% | activation, % at 7.58 µM | 0.055% of 360,000 active;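 active = mean normalized replicate activation at least 10% and every replicate at or above 10%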;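 note: 0% = median of on-plate neutral control wells and 100% = ellipticine 6 µM median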
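material = 68-5-11 XiGFP fibroblast line | medium = DMEM plus 5-aza-dC sensitizer | schedule = 3 days compound exposure | benchmarks = positive control ellipticine, 6 µM final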
Rpn11 inh = inhibitors of human proteasome Rpn11; 0.59% of 360,000 active; inhibition, % at 20 µM; O00487; human 26S proteasome, Ub4-pepOG fluorescence polarization; 20S core pre-blocked with epoxomicin;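 active = inhibition at 20 µM, scaled to each plate's controls, above about 33%, limit read from the data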
Target sequence (O00487 whole entry, looked up): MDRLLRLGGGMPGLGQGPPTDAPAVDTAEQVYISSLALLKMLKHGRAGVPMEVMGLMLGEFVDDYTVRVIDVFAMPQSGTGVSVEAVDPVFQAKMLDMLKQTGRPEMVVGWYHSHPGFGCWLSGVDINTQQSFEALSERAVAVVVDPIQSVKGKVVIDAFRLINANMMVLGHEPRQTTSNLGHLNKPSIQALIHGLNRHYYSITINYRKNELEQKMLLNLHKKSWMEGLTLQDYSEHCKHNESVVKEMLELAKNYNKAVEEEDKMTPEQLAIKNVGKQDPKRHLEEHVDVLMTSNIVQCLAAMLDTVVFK
HNF4A DNA FP = change in binding of human HNF4 alpha to DNA | 0.3% of 360,000 active | HNF4a-FITC DNA binding, fluorescence polarization, 1 h | activity change, % at 10 µM | P41235; in the data active = activity change above about 30%, passing the limit was not always enough
caTPT1 confirm = TPT1 (C. albicans) inhibition, confirmation. shares compounds with TPT1 inhibitor. recombinant caTPT1, fluorescence polarization, RNase T1 coupled. inhibition, % at 5 µM. 74% of 2,400 active. AID 2149;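 active = inhibition above the primary screen limit, the mean inhibition of all tested compounds plus 3 SD, cut at about 25% in these data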
RNase T1 inh = counter-screen for TPT1 inhibitors: inhibitors of Aspergillus oryzae RNase T1; 83% of 2,400 active; RNase T1 cleavage, fluorescence polarization, 1536-well; shares compounds with TPT1 inhibitor; inhibition, % at 5 µM; AID 2153;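 active = inhibition above the solvent-only control well mean plus 3 SD, limit set per screening run, cut at about 23% in these data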;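 note: plate controls were DMSO wells with enzyme for no effect and wells without RNase T1 for full effect; inhibitors block cleavage so intact labeled substrate keeps polarization high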
Target sequence (P00651 whole entry, looked up): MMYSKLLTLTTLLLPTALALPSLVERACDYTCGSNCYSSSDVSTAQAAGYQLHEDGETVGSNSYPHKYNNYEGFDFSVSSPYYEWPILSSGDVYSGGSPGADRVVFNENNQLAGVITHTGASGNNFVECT
* hit, by the source's call; · = not tested or not shown.

SMILES | aDG glyco act | TPT1 inhibitor | CSN inh | XiGFP reactiv | Rpn11 inh | HNF4A DNA FP | caTPT1 confirm | RNase T1 inh
CC1(C)OC(=O)C(=Cc2ccc(-c3ccc(S(N)(=O)=O)cc3)o2)C(=O)O1 | -0.3 | 28.5* | 11.9 | 0.0 | 15.1 | 10.4 | 8.0 | 12.5
COc1ccc(C2CC(c3ccccc3)=NN2c2ccc(/C=N/NC(=O)c3ccncc3)cc2)cc1 (stereo unspecified) | -0.2 | 66.2* | 2.4 | · | 4.6 | 1.5 | 51.6* | 67.6*
O=C(Cn1ncc2c3ccccc3n(Cc3cccc(Cl)c3)c2c1=O)NCc1ccccn1 | 0.5 | 69.0* | 11.5 | 0.2 | · | 25.5 | 83.9* | 89.5*
O=C(COc1ccc2c(-c3ccccc3)cc(=O)oc2c1)NCc1ccccn1 | 0.4 | -1.3 | -2.5 | · | -8.8 | 1.3 | · | ·
COc1ccc2c3c(n(C)c2c1)[C@H](CO)N(Cc1ccncc1)CC31CCN(C(=O)C2CC2)CC1 | · | · | · | 0.0 | · | · | · | ·
FC(F)(F)c1cccc(NC(=S)NNC(=S)Nc2cccc(C(F)(F)F)c2)c1 | · | 2.4 | · | · | · | · | · | ·
Cc1ccc(CNC(=O)/C(C#N)=C\c2ccc(N(C)C)cc2)cc1 | · | 57.9* | · | · | · | · | 63.9* | 79.9*
COC(=O)c1sc2cc([N+](=O)[O-])cc(SCC(C)C)c2c1N | -0.2 | 42.8* | 20.9 | 0.1 | · | 29.2 | 28.6* | 40.6*
C[C@@H]1CN([C@@H](C)CO)C(=O)Cc2cc(NC(=O)Nc3ccc(F)cc3)ccc2O[C@H]1CN(C)Cc1ccccc1 | · | · | · | 0.0 | · | · | · | ·
CCC(=O)N1CC2(C1)[C@@H](c1ccc(-c3ccc(C)cc3)cc1)[C@@H](CO)N2S(C)(=O)=O | · | · | · | 0.0 | · | · | · | ·
O=C1c2ccccc2-c2cccc(NS(=O)(=O)c3ccc(C(F)(F)F)cc3)c21 | -0.2 | 42.3* | 34.8 | · | · | 18.2 | 47.1* | 54.8*
N#C/C(=C\c1ccc(N2CCOCC2)o1)C(=O)NCC1CCCO1 (stereo unspecified) | -0.4 | 161.2* | 93.6 | 0.1 | · | 163.6 | 168.4* | 163.8*
CCn1cc(CN2CCC(C(=O)Nc3cccc(-c4cccc(OC)c4)c3)CC2)cn1 | -0.2 | -0.2 | 0.6 | 0.1 | -5.2 | 1.8 | · | ·
COc1ccc(/C=N/NC(=O)c2ccc(COCC(F)(F)C(F)F)cc2)cc1 | 0.0 | 2.4 | -2.4 | 0.5 | -1.9 | 1.5 | · | ·
CCCN(C)C[C@@H]1Oc2cc(-c3ccc(C#N)cc3)ccc2S(=O)(=O)N([C@@H](C)CO)C[C@@H]1C | · | · | · | 1.7 | · | · | · | ·
O=C(Cc1ccccn1)N[C@@H]1CC[C@@H](CC(=O)N2CCCCC2)O[C@@H]1CO | · | · | · | -0.2 | · | · | · | ·
C[C@H]1CN(C)C(=O)c2cc(N(C)C)ccc2O[C@H]1CN(C)S(C)(=O)=O | · | · | · | 0.3 | · | · | · | ·
Cc1cc(C)n2nc(-c3ccsc3-n3c(C)ccc3C)cc2n1 | 3.0 | 44.6* | 24.9 | · | · | 32.1 | 53.2* | 64.0*
CN1CCC/C1=C/C=C1\SC(=S)NC1=O | 0.1 | 145.9* | 7.8 | -0.1 | · | -4.8 | 153.9* | 140.4*
COc1ccc(C(=O)C[n+]2cc(Br)cc3ccccc32)cc1[N+](=O)[O-] | -0.2 | 45.0* | -1.3 | 0.0 | 20.8 | 2.8 | 39.2* | 56.1*
Cc1ccc(N/C=C2/Sc3ccccc3NC2=O)cc1 | -0.4 | 28.2* | 14.7 | 0.4 | · | 31.8 | 47.2* | 53.3*
CC1(C)CC(=O)C2=C(C1)OC(N)=C(C#N)C21CCN(Cc2ccccc2)CC1 | 0.0 | 26.9* | -1.2 | · | -14.7 | 1.2 | 21.8 | 32.5*
COc1ccc(/C(O)=C/c2nc3ccccc3n(-c3ccccc3)c2=O)cc1 | 0.0 | 67.0* | 1.3 | · | 31.4 | 50.0* | 65.6* | 94.8*
C[C@H]1CN([C@@H](C)CO)C(=O)c2cc(NS(=O)(=O)c3ccc(F)cc3)ccc2O[C@@H]1CN(C)S(=O)(=O)c1ccc(F)cc1 | · | · | · | 0.4 | · | · | · | ·
Cc1cc(C(=O)Nc2cccc3c2O[C@@H](CN(C)C(=O)Nc2cccc4ccccc24)[C@@H](C)CN([C@H](C)CO)C3=O)n(C)n1 | · | · | · | -0.6 | · | · | · | ·
SMILES | aDG glyco act | TPT1 inhibitor | CSN inh | XiGFP reactiv | Rpn11 inh | HNF4A DNA FP | caTPT1 confirm | RNase T1 inh
CCOC(=O)C1=C(C)N=c2s/c(=C\c3cccn3C)c(=O)n2C1c1cccc(OC)c1OC (stereo unspecified) | -0.3 | 82.3* | 46.4* | · | · | 84.5* | 138.9* | 137.1*
OC[C@@H]1[C@@H](c2ccc(C#Cc3ccccc3)cc2)[C@@H]2CN(Cc3ccccn3)CCCCN12 | · | · | · | 0.0 | · | · | · | ·
CCN1CCN(c2cc(N3CCN(C(=O)c4ccco4)CC3)c3c4c(onc24)-c2ccccc2C3=O)CC1 | -0.6 | 40.0* | -10.7 | · | -18.3 | 0.2 | 43.0* | 11.7
CCc1ccc2[nH]c(O)c(N=Nc3nc(-c4ccccc4)cs3)c2c1 | -0.3 | 42.5* | 8.1 | · | 33.1 | 13.9 | 26.5* | 40.3*
CCOC(=O)C1CCCN(S(=O)(=O)c2ccc(C)cc2)C1 (stereo unspecified) | 1.0 | 0.5 | -3.0 | · | -0.2 | 3.7 | · | ·
COCCNC(=O)/C(C#N)=C/c1ccc(N2CCOCC2)o1 | 0.0 | 156.9* | 109.2 | 0.0 | · | 155.4 | 169.2* | 164.4*
COC(=O)c1ccc(-n2cc(-c3ccc(OC)cc3)[nH]c2=S)cc1 | -0.1 | 38.3* | 4.6 | 0.2 | 30.5 | 29.9 | 31.1* | 40.0*
Cc1ccc(C2C3CSCC=C3C(C#N)=C(N)C2(C#N)C#N)cc1 (stereo unspecified) | -0.3 | 27.2* | 8.8 | · | 27.6 | 16.7 | 18.9 | 29.4*
O=C(NC1CCCC1)N1CC2(C1)[C@@H](c1ccccc1)[C@@H](CO)N2CC1CCOCC1 | · | · | · | 0.3 | · | · | · | ·
C[C@@H]1CN([C@@H](C)CO)C(=O)c2cc(NC(=O)Nc3ccccc3)ccc2O[C@H]1CN(C)C(=O)Nc1ccc(C(F)(F)F)cc1 | · | · | · | 0.1 | · | · | · | ·
CN(C)CC(=O)N[C@H]1CC[C@H](CC(=O)O)O[C@@H]1CO | · | · | · | 0.0 | · | · | · | ·
O=C(NC12CC3CC(CC(C3)C1)C2)c1cc(F)c(F)c(F)c1F | 0.0 | 44.3* | -0.3 | 0.0 | -0.3 | 0.4 | -4.1 | -2.8
CC(C)(C)[S@](=O)N1Cc2cc(C(=O)N[C@@H]3CCN(Cc4ccccc4)C3)nc(-c3cccc(-c4cncnc4)c3)c2[C@@H]1CCO | · | · | · | 0.1 | · | · | · | ·
CN1/C(=C\C=C2/C(=O)Oc3ccccc3C2=O)C(C)(C)c2ccccc21 | · | 98.0* | · | 2.0 | · | · | 5.1 | 13.1
